Columns and labels:
[1] = tested on: recombinant HIV–1 (NL4.3–Ren); format: cell-based; details: Human immunodeficiency virus 1, MT2, 48 h, read-out: IC50 μM HIV (CI95%; R2), isolated compounds, MT–2 cells, wild type HIV NL4.3–Ren
Outline: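 MT-2 cells (RPMI-1640, 10% FBS, 2 mM L-glutamine, penicillin/streptomycin; 37 °C, 5% CO2) were infected with NL4.3-Ren supernatant (100.000 RLUs or 20 ng p24 per well) alongside serial dilutions of test compound (10 mM DMSO stock). Enfuvirtide served as control. After 48 h, lysates were read for Renilla-luciferase RLUs against vehicle-matched untreated cells (100%). IC50 came from non-linear regression.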

[2] = tested on: VSV pseudotyped HIV (VSV–HIV); assay: microbe, parasite or virus in culture; format: cell-based, HIV–1; details: for IC50: Vesicular stomatitis virus, MT2, 48 h, read-out: IC50 μM VSV–HIV (CI95%; R2); for Effect on viral entry: comparison of HIV IC50 and VSV–HIV IC50 in MT–2 cells
[3] = Cell viability in mock–infected MT–2 cells; format: cell-based; details: human, mock-infected MT-2 cells
Outline: (§1)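 Test compound (from 10 mg/mL or 10 mM DMSO stocks) was added at graded concentrations to mock-infected MT-2 cells, run in parallel with the 48 h antiviral assay. Cells were grown in RPMI-1640 with 10% FBS, 2 mM L-glutamine and penicillin/streptomycin at 37 °C, 5% CO2. Viability was read by CellTiter Glo as % of the DMSO-matched control. CC50 came from non-linear regression.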

[4] = tested on: HIV transcription (pNL4.3–Luc); assay: HIV transcription assay: MT–2 cells transfected with pNL4.3–Luc; format: cell-based, HIV–1
Outline: (§2)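 MT-2 cells were electroporated at 260 V in serum-free RPMI with a luciferase reporter: pNL4.3-Luc (whole HIV-1 genome), 3-enh-κB-ConA-luc (three κB copies), or Sp1-Luc (two Sp1 sites). Cells were seeded in complete RPMI with serial dilutions or one selected concentration of test compound at 37 °C for 48 h. PMA 100 nM was the reference. RLUs were expressed as % of DMSO control, with Bonferroni-corrected one-way ANOVA.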

[5] = tested on: NF–κB; assay: NF–κB activity: MT–2 cells transfected with NF–κB–Luc plasmid; format: cell-based
Outline: as §2

[6] = tested on: Sp1; assay: Sp1 activity: MT–2 cells transfected with Sp1–Luc plasmid; format: cell-based; details: 48 h
Outline: as §2

[7] = tested on: THP–1 cells; assay: Glutathione determination; format: cell-based; details: maximum redox index reached, maximum 1 (all glutathione reduced)
Outline: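 THP-1 cells were treated with serial dilutions of test compound, with resveratrol as reference. Cells were lysed in 0.1 M sodium phosphate/0.005 M EDTA, pH 8, plus 60% HClO4 (10 μL/mL), then spun at 6000g for 10 min at 4 °C. GSH and GSSG were measured by OPT fluorescence (ex 350/em 420 nm) against a GSH standard curve. Redox index = GSH/(GSH+GSSG), maximum 1. EC50 and Emax came from non-linear dose-response fits.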

[8] = tested on: MT–2 cells; assay: Cell viability in mock–infected MT–2 cells; format: cell-based; details: MT–2 cells
Outline: as §1

[9] = fixed concentration 20 μM, pNL4.3–Luc, 48 h
[10] = fixed concentration 20 μM, NF–κB–Luc, 48 h

Row | SMILES | IC50 [1] [µM] | IC50 [2] [µM] | Effect on viral entry [2] | CC50 at 48 h [3] [µM] | Effect on HIV transcription [4, 9] | Effect on NF–κB activity [5, 10] | Effect on Sp1 activity ([6]; fixed concentration 20 μM) | Emax (CI95%) [7] | Concentrations toxic to MT–2 cells [8] | Effect on HIV transcription ([4]; 4 μM, pNL4.3–Luc, 48 h, vs untreated control) | Effect on NF–κB activity ([5]; 4 μM, NF–κB–Luc, 48 h, vs untreated control) | Effect on Sp1 activity ([6]; 4 μM, vs untreated control) | Toxicity at 100 μM ([8]; 100 μM) | Effect on HIV transcription ([4]; one selected active concentration (not given), compared with damsin) | Effect on NF–κB activity ([5]; one selected active concentration (not given))
1 | COc1c(OC)c(O)c2c(=O)cc(-c3ccc(O)cc3)oc2c1OC [Xanthomicrol, xanthomicrol] | 17.4 | 34.4 | HIV–1 entry is impaired | > 100 | active as HIV transcriptional inhibitor | weak inhibition of NF–κB | no effect on Sp1 | 0.93 (0.81–1.04) |  |  |  |  |  |  | 
2 | COc1ccc(-c2cc(=O)c3cc(OC)ccc3o2)c(OC)c1 [Trimethoxyflavone, 6,2′,4′–trimethoxyflavone] | 28.4 | 35.6 | ruling out an effect on viral entry | > 100 | almost complete inhibition | almost complete inhibition | almost complete inhibition | 0.74 (0.47–1.00) |  |  |  |  |  |  | 
3 | C=C1C(=O)O[C@@H]2[C@H]1CC[C@H](C)[C@@H]1CCC(=O)[C@@]21C [Damsin, damsin] | 0.84 | 0.83 | viral entry is not their target | 20 to 100 |  |  |  |  | higher than 20 μM | completely inhibits | completely inhibits | completely inhibits |  |  | 
4 | C[C@]12CCC(=O)C=C1C=C[C@@H]1[C@@H]2CC[C@@]2(C)[C@H]1CC[C@@]21CCC(=O)O1 [Canrenone, canrenone] | 18.9 | 14.2 | viral entry is not their target | ~100 |  |  |  |  |  |  |  |  | slight toxicity | slightly less active | more powerful activity as a NF–κB inhibitor than as a Sp1 inhibitor
5 | Oc1ccc(/C=C/c2cc(O)cc(O)c2)cc1 [Resveratrol, resveratrol, reference compound] |  |  |  |  |  |  |  | 0.94 (0.92–0.96) |  |  |  |  |  |  | 

Source: paper PMC7397943 (Journal of Ethnopharmacology, 2020)
